Compound activity deposited in PubChem BioAssay by Johns Hopkins Ion Channel Center.
TRPC4 agonist – activators of mouse TRPC4 channel; Q9QUQ5; HEK293 TRPC4beta/mu-opioid, Fluo4 calcium fluorescence; hits give high values; B-score at 10 µM; 0.49% of 310,000 active;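 active = B-score above 5 SD of library B-scores, and initial fluorescence ratio not above library mean plus 5 SD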;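 also: positive B-score marks a calcium rise read as TRPC4 activation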
Target sequence (Q9QUQ5 whole entry, looked up): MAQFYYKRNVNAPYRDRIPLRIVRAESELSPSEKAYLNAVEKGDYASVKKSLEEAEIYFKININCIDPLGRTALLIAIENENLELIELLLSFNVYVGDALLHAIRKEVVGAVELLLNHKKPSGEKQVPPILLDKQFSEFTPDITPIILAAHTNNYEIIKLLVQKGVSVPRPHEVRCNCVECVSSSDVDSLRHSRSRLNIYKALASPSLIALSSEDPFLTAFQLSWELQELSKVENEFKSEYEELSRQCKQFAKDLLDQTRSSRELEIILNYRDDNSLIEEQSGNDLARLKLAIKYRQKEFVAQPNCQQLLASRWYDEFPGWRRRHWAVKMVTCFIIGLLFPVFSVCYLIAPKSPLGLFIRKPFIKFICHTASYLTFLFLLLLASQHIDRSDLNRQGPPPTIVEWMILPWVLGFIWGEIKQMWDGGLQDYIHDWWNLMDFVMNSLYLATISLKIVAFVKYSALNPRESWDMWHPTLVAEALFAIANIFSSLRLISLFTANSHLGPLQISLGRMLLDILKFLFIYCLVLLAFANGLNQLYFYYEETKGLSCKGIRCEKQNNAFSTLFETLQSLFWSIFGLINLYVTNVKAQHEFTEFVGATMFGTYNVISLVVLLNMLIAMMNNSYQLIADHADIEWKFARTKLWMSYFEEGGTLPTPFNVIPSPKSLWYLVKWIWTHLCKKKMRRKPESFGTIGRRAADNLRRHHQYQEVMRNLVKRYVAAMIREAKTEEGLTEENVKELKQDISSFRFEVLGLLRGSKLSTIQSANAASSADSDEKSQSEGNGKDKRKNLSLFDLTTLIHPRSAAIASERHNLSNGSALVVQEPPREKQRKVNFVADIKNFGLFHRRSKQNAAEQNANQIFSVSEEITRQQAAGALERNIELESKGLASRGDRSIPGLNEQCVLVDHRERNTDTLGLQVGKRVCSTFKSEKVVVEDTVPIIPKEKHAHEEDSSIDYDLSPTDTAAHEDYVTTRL
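Test system: HEK293 cells stably co-expressing mouse TRPC4beta and mu-opioid receptor | Schedule: Fluo4 dye loading 45 min at room temperature, 110 s recording | Measured by: Kinetic Fluo4 calcium fluorescence, 5 s baseline at 1 Hz | Evaluation: B score of integrated ratio | Controls: Buffer (low) and maximal DAMGO (high)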
TRPC4 potent – TRPC4 (mouse) allosteric potentiation; Q9QUQ5; HEK293 TRPC4beta/mu-opioid, DAMGO EC20, Fluo-4 Ca2+ flux; hits give high values; B-score at 10 µM; 0.42% of 310,000 active;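 active = B-score of calcium response area above 5 SD of library B-scores, with initial fluorescence ratio within 5 SD of library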
TRPC6 inhibitor – blocks the mouse TRPC6 cation channel; Q61143; 1.1% of 310,000 active; HEK293-TRPC6, membrane potential dye, ACh-evoked depolarization; hits give low values; AID 2553; B-score at 10 µM;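 active = B-score under library mean minus 3 SD, initial fluorescence not abnormally high, positive integrated signal ratio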;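 also: B-score derived from integrated fluorescence ratio over the kinetic read; more negative B-score means stronger inhibition of depolarization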
TRPC4 block – inhibitors of mouse TRPC4 channel; Q9QUQ5; 0.39% of 300,000 active; HEK293 TRPC4beta/mu-opioid, DAMGO-evoked Fluo4 calcium flux; hits give low values; B-score at 10 µM;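 active = B-score over 3 SD under the library average, no early fluorescence shift, positive overall ratio signal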
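material = TRPC4beta/mu-opioid receptor HEK293 cell line | probe or stimulus = sequential submaximal and maximal DAMGO stimulation | compound dosing = one concentration per compound | measured by = Fluo4 Ca2+ flux fluorescence | evaluation = integrated fluorescence ratio relative to baseline, converted to per-well B score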
TRPC6 activator – mouse TRPC6 channel activation; Q61143; HEK293-TRPC6 membrane potential dye fluorescence; hits give high values; B-score at 10 µM; 0.13% of 310,000 active; AID 2550;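 active = B-score of the integrated fluorescence ratio above library mean plus 3 SD, and starting fluorescence ratio within library mean plus 5 SD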;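 also: higher score means more depolarization so channel activation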
TRPC4 spec 2 – second selectivity test of TRPC6 inhibitors: effect on mouse TRPC4; inhibition, % at 10 µM; shares compounds with TRPC6 inhibitor; HEK293 TRPC4/MOR, membrane potential dye fluorescence; channel activated by saturating DAMGO dose; 42% of 920 active;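 active = compounds whose fluorescence signal differed from control wells by over 3 SD, either direction, in both duplicate plates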
TRPC4 spec – selectivity of TRPC6 inhibitors: effect on mouse TRPC4; shares compounds with TRPC6 inhibitor; HEK293 TRPC4/mu-opioid, membrane potential fluorescence; activity change, negative = inhibition, % at 10 µM; 61% of 920 active; AID 2777;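 active = rise or fall in signal beyond 3 SD of buffer-only wells in both replicate plates, either sign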;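 also: integrated kinetic ratio of fluorescence range over baseline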
HEK293 MPD ctr 2-1 – parental HEK293 nonspecific activity of TRPC6 inhibitors, second screen | signal change vs control, % at 10 µM | shares compounds with TRPC6 inhibitor | 31% of 920 active | AID 2779 | parental HEK293 membrane potential dye fluorescence; maximal acetylcholine challenge after compound addition;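 active = membrane potential signal moving either way by over 3 SD of the maximum-effect control, in both duplicate plates, meaning non-specific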
HEK293 MPD ctr-1 – counter-screen for TRPC6 inhibitors: effect in parental HEK293 cells; shares compounds with TRPC6 inhibitor; parental HEK293 membrane potential dye fluorescence; membrane potential signal change, % at 10 µM; 60% of 920 active; AID 2780;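 active = membrane potential signal shifting up or down by more than 3 SD of buffer-only wells, on both duplicate plates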
HEK293 MPD ctr-2 – checks TRPC6 modulator effects in parental HEK293 cells | shares compounds with TRPC6 inhibitor | membrane potential dye fluorescence | membrane potential signal change, % at 10 µM | 51% of 2,400 active | AID 488924;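 active = membrane potential signal moves up or down beyond 5 SD from buffer-only wells, on both duplicate plates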
HEK293 MPD ctr 2-2 – second counter-screen for TRPC6 modulators: effect in parental HEK293 cells. shares compounds with TRPC6 inhibitor. membrane potential dye fluorescence; after compound, maximal acetylcholine stimulation. inhibition, % at 10 µM. 14% of 2,400 active;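 active = membrane potential signal drops by more than 5 SD from the mean control signal, in both duplicate plates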
TRPC4 ctr mod – tests whether TRPC6 modulators also affect mouse TRPC4; shares compounds with TRPC6 inhibitor; HEK293 TRPC4/mu-opioid, membrane potential fluorescence; percent change from control (negative = decrease, positive = increase), % at 10 µM; 69% of 2,400 active; AID 488927;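 active = membrane potential signal moved up or down beyond 5 SD of buffer control wells, in both duplicate plates, actives on both sides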
TRPC4/MOR inh 2 – mouse TRPC4 off-target activity of TRPC6 modulators, second screen; shares compounds with TRPC6 inhibitor; HEK293 TRPC4/mu-opioid, membrane potential dye fluorescence; stimulated with maximal-effect DAMGO; inhibition, % at 10 µM; 55% of 2,400 active; AID 488928;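 active = drop in membrane potential signal beyond 5 SD of the control wells in both duplicate plates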;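 also: TRPC4 counter screen for TRPC6 hits run under conditions tuned for TRPC6 not TRPC4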
TRPC6 inh conf – confirmation of mouse TRPC6 inhibitors; shares compounds with TRPC6 inhibitor; HEK293-TRPC6, membrane potential dye, ACh-evoked depolarization; inhibition, % at 10 µM; 43% of 3,300 active; AID 488960;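 active = fluorescence ratio falls more than 5 SD below the full-stimulation control mean, in both duplicate runs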;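 also: integrated fluorescence ratio of peak minus minimum over baseline after agonist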
TRPC6 act confirm – mouse TRPC6 activator confirmation; 11% of 2,800 active; shares compounds with TRPC6 inhibitor; HEK293-TRPC6 membrane potential dye fluorescence, FDSS; activation, % at 10 µM;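 active = ratio signal rise beyond 5 SD above unstimulated control wells' mean, seen in both duplicate runs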
Hits are given with their value; n = inactive; x = no result shown. Hits are enriched below; roughly 2.3% of the tested compounds scored in any of these assays.

SMILES	TRPC4 agonist	TRPC4 potent	TRPC6 inhibitor	TRPC4 block	TRPC6 activator	HEK293 MPD ctr-2	HEK293 MPD ctr 2-2	TRPC4 ctr mod	TRPC4/MOR inh 2	TRPC6 inh conf	TRPC6 act confirm	others
Cc1cc(=O)n2c3ccccc3n(CC(O)CN3CCCCC3)c2c1C#N (stereo unspecified)	n	n	-8.3	n	n	x	x	x	x	63%	n	TRPC4 spec 2=50%;TRPC4 spec=-21%;HEK293 MPD ctr 2-1=n;HEK293 MPD ctr-1=-365%
Cc1ccc(S(=O)(=O)N2CCN(C(=O)Cc3ccc4c(c3)OCCO4)CC2)cc1C	n	n	-6.08	n	n	n	n	n	n	n	n
CCC(C)NC(=O)C1CC(=O)N(CCc2ccc(F)cc2)C1 (stereo unspecified)	n	n	n	n	n	x	x	x	x	x	x
COC(=O)[C@@]1(Cc2ccc(F)cc2)[C@H]2c3cc(C(=O)N(C)C)n(CCc4ccc(OC)c(Br)c4)c3C[C@H]2CN1C(=O)c1ccccc1	n	n	n	n	n	x	x	x	x	x	x
OCCn1c(-c2ccc(F)cc2)csc1=Nc1ccccc1	n	n	-7.5	n	n	120%	n	12%	31%	74%	x
Cn1c(=O)n(C)c2cc([N+](=O)[O-])c(N3CCN(CCO)CC3)cc21	n	n	-6.8	n	n	-370%	70%	-50%	42%	44%	n
CCOC(=O)C1CCCN(Cc2ccc(OC)c(OCc3ccccc3)c2)C1 (stereo unspecified)	n	n	n	n	n	x	x	x	x	x	x
CCOC(=O)CNS(=O)(=O)c1ccc(S(=O)(=O)N2CCCC2)cc1	n	n	-7.8	n	n	x	x	x	x	n	n	TRPC4 spec 2=n;TRPC4 spec=n;HEK293 MPD ctr 2-1=n;HEK293 MPD ctr-1=n
COC(=O)c1ccccc1NC(=O)c1ccc2c(c1)OCCCO2	n	n	n	n	n	x	x	x	x	x	x
O=C(NNC(=S)NC(=O)c1ccc(Br)cc1)c1cccc([N+](=O)[O-])c1	n	n	n	n	n	x	x	x	x	x	x
COc1ccccc1C1CCN(Cc2cccc(C(=O)N3CCC(O)CC3)c2)CC1	n	n	n	n	n	x	x	x	x	x	x
COc1ccc(-c2c[n+]3c(n2-c2ccccc2)SCC3)cc1OC	n	n	n	n	n	x	x	x	x	x	x
CCOc1ccccc1N1CCN(Cc2ccco2)CC1	n	n	n	n	n	x	x	x	x	x	x
CC(C)(C)NCc1cc(Cl)ccc1OCc1ccccc1F	n	n	-8.1	n	18	488%	n	106%	84%	100%	152%
CCn1c2ccccc2c2cc(/C=N/NC(=O)c3ccc(O)cc3)ccc21	n	n	n	n	n	x	x	x	x	x	x
O=C(NCCc1ccccc1)[C@@H]1CC=C[C@@H]2CCN(Cc3ccc(Cl)c(Cl)c3)C(=O)[C@@H]21	n	n	n	x	n	x	x	x	x	x	x
CN(Cc1ccccc1)CC1CCCN(CCc2ccccc2F)C1 (stereo unspecified)	n	n	n	n	n	x	x	x	x	x	x
